# Screening results: PubChem, several laboratories
# In the library only some 3.5% were active in any assay of this set; here they are far more common.
# FXIa inh – inhibitors of human coagulation factor XIa | AID 798 | P03951 | 0.14% of 220,000 active | inhibition, % at 5 µM | purified FXIa, Boc-Glu-Ala-Arg-AMC fluorogenic substrate;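 active = inhibition of at least 40%; inactive = inhibition below 40%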;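 also: fluorescence of freed AMC excited at 355 nm; 0% = enzyme without compound and 100% = no enzyme blank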
# STAT3 act-1 – activators of IL-6 induced STAT3 signaling. U3A cells, IL-6 STAT3-luciferase reporter, luminescence; 100% = signal with IL-6 EC80 alone. 0.91% of 190,000 active. activation (% of control), % at 5.6 µM;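 active = activation above the screen-wide mean of compound activation plus 3 SD, cut at about 130% in these data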;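 also: 0% = background luminescence of wells with medium and substrate only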
#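 Material: human STAT1-deficient U3A cells with stable STAT3-luciferase reporter / Probe or stimulus: IL-6 stimulus at 33 ng/mL final / Schedule: 1 h compound pre-exposure, 6 h IL-6 stimulation, 37 °C / Technique: luminescence / Read-out basis: percent of IL-6-only median luminescence / Control set: IL-6-only high control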
# AHR act – activates the human aryl hydrocarbon receptor. 2.5% of 320,000 active. AID 2796. AHR-responsive luciferase reporter cells, luminescence. P35869. activation, % at 5 µM; in the data active = activation above about 47%;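 also: 0% = vehicle wells and 100% = reference agonist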
# Thrombin inh – inhibitors of human thrombin. P00734. alpha-thrombin, Boc-VPR-AMC fluorogenic substrate cleavage. inhibition, % at 5 µM. 0.26% of 220,000 active. AID 1046;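 active = inhibition at or above 40%; inactive = inhibition below 40%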;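 also: 0% = enzyme with no compound and 100% = wells without enzyme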
#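 System: Human alpha-thrombin protein | Medium: pH 7.5 Tris (50 mM) with NaCl 150 mM, Tween 20 0.05% | Times: Enzyme reaction carried out at room temperature | Detection: AMC fluorescence, 355/460 nm | Evaluation: Percent inhibition scaled between no-compound controls and no-enzyme blanks | Benchmarks: Enzyme without compound as high, wells lacking enzyme as low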
# FXIIa inh – blocks human coagulation factor XIIa protease activity; purified FXIIa, Boc-QGR-AMC fluorogenic substrate, 2 h; P00748; 0.3% of 220,000 active; inhibition, % at 5 µM; AID 800; in the data active = inhibition above about 40%;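 also: 0% = enzyme with no compound and 100% = blank without enzyme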
# hK5 inh – blocks human kallikrein 5 protease activity; Q9Y337; recombinant hK5, fluorogenic AMC substrate cleavage; inhibition, % at 5 µM; 0.59% of 210,000 active; AID 873;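 active = inhibition of 40% or more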;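 also: 0% = enzyme controls without compound and 100% = no-enzyme blanks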
# Target sequence (Q9Y337 67-293 limits assumed): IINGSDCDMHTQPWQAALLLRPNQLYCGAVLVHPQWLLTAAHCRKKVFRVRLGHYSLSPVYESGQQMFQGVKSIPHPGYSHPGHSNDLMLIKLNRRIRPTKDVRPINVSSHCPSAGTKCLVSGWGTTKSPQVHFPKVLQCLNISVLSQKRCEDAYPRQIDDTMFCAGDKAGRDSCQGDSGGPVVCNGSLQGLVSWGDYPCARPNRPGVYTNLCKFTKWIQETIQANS
# STAT3 act-2 – confirmation of STAT3 signaling activators; shares compounds with STAT3 act-1; U3A STAT3-luciferase reporter, IL-6 potentiation, luminescence; U3A cells lack STAT1; 100 means same as IL-6 alone; potentiation (% of control), % at 5.7 µM; 64% of 1,200 active; AID 1267;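 active = percent activation of the STAT3 luciferase reporter above a set limit taken from the earlier primary screen, cut at about 130% in these data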;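 also: 0% = background signal of medium plus substrate and 100% = median of IL-6 with DMSO wells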
# NFkB act STAT3ct – activates NF-kappaB, counter-screen to STAT3 activators. shares compounds with STAT3 act-1. human cells, NF-kappaB reporter activation. activation (% of control), % at 5.7 µM. 11% of 1,200 active; in the data active = activation above about 120%;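 also: reporter induced by TNF-alpha stimulation; 100% = median of stimulated DMSO wells and 0% = no signal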
# STAT1 act STAT3c – STAT1 activation in STAT3 activator counter-screen; shares compounds with STAT3 act-1; NIH 3T3 STAT1-luciferase reporter, IFN-gamma, luminescence; activation (% of control), % at 5.7 µM; 13% of 1,200 active; AID 1318;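 active = activation above the solvent-only control well mean plus 3 SD, set per screening run, cut at about 120% in these data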;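 also: 100% = IFN-gamma with DMSO median signal so 100% means no change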
# Active calls of the source: *; . = no result given.
SMILES,FXIa inh,STAT3 act-1,AHR act,Thrombin inh,FXIIa inh,hK5 inh,STAT3 act-2,NFkB act STAT3ct,STAT1 act STAT3c
COC(=O)CCSC(=S)N1CCOCC1,-2,.,0,-3,0,0,.,.,.
COc1cccc2sc(NN)nc12,-6,112,33,1,3,-17,.,.,.
CCS(=O)(=O)Nc1c(C(=O)OC)[nH]c2ccccc12,12,139*,21,-23,23,-19,119,97,92
CC(=O)C1=C(C)NC(SCC(=O)c2ccc(Cl)cc2)=C(C#N)C1c1ccco1 (stereo unspecified),6,77,26,-5,10,10,.,.,.
COc1ccc(NC(=O)CCCNC(=O)c2ccc(Cl)cc2)cc1OC,.,.,5,.,.,.,.,.,.
O=C(/C=C/c1ccccc1)C1=C(O)C(=O)N(CCO)C1c1ccccc1[N+](=O)[O-] (stereo unspecified),0,144*,25,-6,7,2,152*,104,82
COc1cc(/C=N/Nc2snc(SC)c2C#N)ccc1O,-8,148*,73*,-3,-12,-8,136*,96,89
Cc1ccc(NC(=O)CC2Nc3ccccc3NC2=O)cc1Cl (stereo unspecified),.,138*,.,.,.,.,109,110,109
c1ccc2c(c1)CCCN2c1nc2ccccc2n2cnnc12,6,164*,22,-5,15,-10,163*,110,109
Cc1cc(OCC(=O)N[C@@H](CSCc2ccccc2)C(=O)O)c2c(C)c(C)c(=O)oc2c1,.,.,0,.,.,.,.,.,.
CCS(=O)(=O)Nc1c(C(=O)O)[nH]c2ccccc12,-3,164*,39,-6,-1,-1,169*,102,97
CN(C)CCn1c(NC(=O)c2ccc(Cl)cc2)nc2ccccc21,16,164*,26,2,24,-53,157*,119,123*
O=C(O)COc1ccc(/C=N/n2cnc3scc(-c4cccs4)c3c2=O)cc1,6,93,3,0,8,-12,.,.,.
Cc1ccc(Nc2nc(-c3sc(NC(=O)c4cccc(Cl)c4)nc3C)cs2)cc1,-3,156*,14,0,5,-18,113,110,113
Cn1c(/N=C/c2cc(Cl)ccc2O)nc2ccccc21,-3,157*,15,-6,0,-2,130,109,90
O=C(NCC1CCCO1)c1ccc(COc2ccc(F)cc2)o1 (stereo unspecified),0,138*,0,0,-2,7,99,103,98
CCCc1cc(=O)[nH]c(SCC(=O)N(CC)c2c(N)n(Cc3ccccc3)c(=O)[nH]c2=O)n1,.,.,1,.,.,.,.,.,.
C[C@@H](NC(=O)c1cc2c([nH]c3ccccc32)c(-c2ccccc2)n1)C(=O)O,.,.,10,.,.,.,.,.,.
COc1ccc(/C=N/NC(=O)c2[nH]c3ccc(Br)cc3c2-c2ccccc2)c(C(=O)O)c1OC,1,.,1,-6,3,0,.,.,.
Cc1nc2ccccc2nc1N1CCCC1,-2,.,0,-3,2,-1,.,.,.
COc1ccc(NC(=O)c2nc3ccccc3s2)cc1,0,67,24,-9,2,-10,.,.,.
CN(C)S(=O)(=O)c1ccc2nc(NC(=O)c3cccs3)sc2c1,6,111,6,9,4,-16,.,.,.
C[C@@H]1CN([C@H](C)CO)C(=O)Cc2cc(NC(=O)Nc3ccccc3)ccc2O[C@@H]1CN(C)C(=O)Nc1ccc2c(c1)OCO2,.,.,3,.,.,.,.,.,.
C(=N\c1nccs1)/c1c[nH]c2ccccc12,4,167*,33,3,16,-1,132,103,94
COc1ccc(C(=O)NNC(=O)c2ccc(F)c(S(=O)(=O)N3CCOCC3)c2)cc1,.,.,-2,.,.,.,.,.,.
SMILES,FXIa inh,STAT3 act-1,AHR act,Thrombin inh,FXIIa inh,hK5 inh,STAT3 act-2,NFkB act STAT3ct,STAT1 act STAT3c
Cn1c(=O)n(C)c2cc(NC(=O)CSc3ccccc3)ccc21,.,.,29,.,.,.,.,.,.
Cc1occc1C(=O)Nc1nccs1,-4,96,10,-4,8,-2,.,.,.
CSc1nsc(/C=C/Nc2ccc(C)cc2)c1C#N,-1,137*,17,6,2,-5,136*,105,108
CCOC(=O)CC(=O)CSc1nc(-c2ccc3c(c2)OCO3)cc(C(F)(F)F)c1C#N,-20,140*,60*,-7,1,3,118,98,93
CNc1cc([N+](=O)[O-])ccc1N/C=C/C(=O)c1cccs1,5,176*,74*,2,7,-4,153*,106,101
CN1CCc2c(sc3ncn4nc(-c5ccccc5O)nc4c23)C1,0,182*,.,1,13,-86,164*,107,101
Cn1c(Sc2ccc(Cl)cc2)c(C=O)c2ccccc21,1,170*,3,3,4,5,140*,75,81
C=CCn1c(COc2ccccc2)nnc1SC(C)C(=O)N/N=C/c1cc(Cl)ccc1O (stereo unspecified),6,105,7,-3,9,-3,.,.,.
CCn1c(NC(=O)c2cccs2)nc2ccccc21,-3,146*,32,0,9,-209,131,106,107
O=C(C1CCCO1)N1CCN(c2c3c(nc4cc(-c5ccc(F)cc5)nn24)CCC3)CC1 (stereo unspecified),6,137*,29,0,16,-6,120,107,94
Clc1ccc(NCc2ccsc2)cc1,.,.,12,.,.,.,.,.,.
S=C(Nc1ccccc1)Nc1nc2ccccc2n1CCOc1ccc(Br)cc1,5,100,22,5,6,-72,.,.,.
O=C(CCc1nc2ccccc2c(=O)[nH]1)N1CCN(c2ccc(F)cc2)CC1,-2,95,4,6,5,-5,.,.,.
Cc1cnc(NC(=O)c2c(O)c3cccc4c3n(c2=O)CCC4)s1,-11,165*,.,7,-1,-75,149*,101,102
CCC(Sc1nnnn1-c1ccccc1)C(=O)Nc1nc2ccccc2s1 (stereo unspecified),4,157*,14,-2,8,4,155*,112,113
Cc1ccccc1-c1cc(C(=O)Nc2nc3c(s2)CCCC3)c2ccccc2n1,21,121,23,9,26,-15,.,.,.
